This passage reports IC50 and Ki results from ChEMBL document CHEMBL3393025, “Discovery of dual leucine zipper kinase (DLK, MAP3K12) inhibitors with activity in neurodegeneration models” (J Med Chem, 2015).

Test [1] concerns the target T1, Mitogen-activated protein kinase kinase kinase 12 (Homo sapiens, UniProt Q12852).
T1 sequence (Q12852 whole entry): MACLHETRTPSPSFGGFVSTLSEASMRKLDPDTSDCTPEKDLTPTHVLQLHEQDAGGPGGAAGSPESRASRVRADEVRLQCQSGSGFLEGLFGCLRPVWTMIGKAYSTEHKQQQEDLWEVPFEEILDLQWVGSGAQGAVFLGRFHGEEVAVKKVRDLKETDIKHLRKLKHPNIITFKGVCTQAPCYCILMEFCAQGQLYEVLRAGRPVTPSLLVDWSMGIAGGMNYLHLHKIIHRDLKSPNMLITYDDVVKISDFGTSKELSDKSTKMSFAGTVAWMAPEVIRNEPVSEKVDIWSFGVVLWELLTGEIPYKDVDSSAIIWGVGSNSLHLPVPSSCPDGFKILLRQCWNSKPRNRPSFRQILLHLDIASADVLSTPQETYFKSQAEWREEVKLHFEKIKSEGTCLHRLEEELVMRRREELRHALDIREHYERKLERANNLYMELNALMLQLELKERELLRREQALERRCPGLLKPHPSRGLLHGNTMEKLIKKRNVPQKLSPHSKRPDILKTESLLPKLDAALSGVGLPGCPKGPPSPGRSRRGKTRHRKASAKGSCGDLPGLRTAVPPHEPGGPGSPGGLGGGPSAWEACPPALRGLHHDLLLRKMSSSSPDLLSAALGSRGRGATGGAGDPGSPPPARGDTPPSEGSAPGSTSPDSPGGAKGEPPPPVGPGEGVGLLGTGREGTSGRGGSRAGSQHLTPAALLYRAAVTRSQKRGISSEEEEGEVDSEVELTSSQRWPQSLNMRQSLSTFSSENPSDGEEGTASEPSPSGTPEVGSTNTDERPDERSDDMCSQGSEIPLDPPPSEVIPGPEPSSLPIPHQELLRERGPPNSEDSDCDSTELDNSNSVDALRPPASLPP
Kind of test: Inhibition of human DLK transfected in HEK293 cells assessed as JNK phosphorylation after 5.5 hrs by Hoechst-33342 staining-based assay. It is filed as cell-based.

In test [2] the target is T1, Mitogen-activated protein kinase kinase kinase 12. Nature of the test: Inhibition of DLK (unknown origin).
Test [3] is described as follows: Neuroprotective activity in E14.5 rat embryo DRG neurons. It is filed as functional. To be noted: drg neuron. The essentials: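 DRG neurons freshly dissected from E14.5 rat embryos, plated at 1200−2000 cells/well on an astrocyte monolayer in DMEM/F12 with N3 supplement, 0.18% glucose and 25 ng/mL NGF. 200 μM uridine and 100 μM 5-fluorodeoxyuridine added next day. Cultured 4 days before axon degeneration assay. IC50 reported.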

As for `N#Cc1ccnc(Nc2cc(C3(C#N)CCOCC3)cc(N3CCC(F)(F)C3)n2)c1`, the IC50 in test [1] was determined as 79 nM. In test [2], this compound returned a Ki of 5 nM.

With `N#Cc1ccnc(Nc2cc(C3CCN(C4COC4)CC3)cc(C3CC3)n2)c1`, the IC50 was 62 nM in test [1] and 155 nM in test [3]. In addition, the inhibition constant (Ki) in test [2] came to 1 nM.

On to `N#Cc1ccnc(Nc2cc(C3CCN(C4COC4)CC3)cc(N3CCC3)n2)c1`, for which the IC50 in test [1] was found to be 141 nM; in test [3], 448 nM. The same compound displayed a Ki in test [2] of 8 nM.

`CC(=O)N1CCC(c2cc(Nc3cc(C(F)(F)F)ccn3)nc(N3CCC(F)(F)C3)c2)CC1`: the figures for the IC50 in test [1] and in test [3] were 69 nM and 171 nM, respectively. Moreover, the Ki in test [2] was found to be 1 nM.

Turning to `CC(C)(O)c1cc(Nc2cc(C#N)ccn2)nc(N2CCC(F)(F)C2)c1`, the IC50 in test [1] is 125 nM; in test [3], 401 nM. Besides, the Ki in test [2] is 5 nM.

As for `N#Cc1ccnc(Nc2cc(C3CCOCC3)cc(N3CCC(F)(F)C3)n2)c1`, the IC50 in test [1] is 70 nM. The compound also came in with a Ki in test [2] of 0.9 nM.

Consider `Cc1nc(Nc2cc(C(F)(F)F)ccn2)cc(C2CCCN(C(=O)c3ccccc3)C2)n1` (racemic), for which the half-inhibitory concentration (IC50) in test [1] is 229 nM. For the same compound, the affinity in test [2], expressed as Ki, was 24 nM.

Regarding `Cc1cc(C2CCN(C3COC3)CC2)cc(Nc2cc(C#N)ccn2)n1`, the IC50 in test [1] is 1600 nM.

As for `N#Cc1ccnc(Nc2cc(C3CN(C4COC4)C3)cc(N3CCC(F)(F)C3)n2)c1`, the figures for the IC50 in test [1] and in test [3] were 57 nM and 99 nM, respectively. For the same compound, in test [2], the Ki was found to be 0.7 nM.

On to `COC1CN(c2cc(C3CCN(C4COC4)CC3)cc(Nc3cc(C#N)ccn3)n2)C1`, for which the IC50 turned out to be 233 nM in test [1] and 697 nM in test [3]. The inhibition constant (Ki) in test [2] is 8 nM.

Consider `FC1(F)CCN(c2nc(Nc3cc(C(F)(F)F)ccn3)cc(C3CCCNC3)n2)C1` (stereo not drawn), for which the IC50 in test [1] amounted to 408 nM. In test [2], this compound displayed a Ki of 7 nM.

With `Cc1ccnc(Nc2cc(C3CCCN(C(=O)c4ccccc4)C3)nc(C)n2)c1` (racemic), in test [1], the IC50 came to 767 nM. For the same compound, the Ki in test [2] turned out to be 85 nM.

Compound `Cc1nc(Nc2ccccn2)cc(C2CCCN(C(=O)c3ccccc3)C2)n1` (racemic) showed a Ki in test [2] of 942 nM.

The compound `CC(=O)N1CCC(c2cc(Nc3cc(C(F)(F)F)ccn3)nc(N3CCOCC3)n2)CC1` yielded an inhibitory constant (Ki) in test [2] of 431 nM.

Consider `Cc1nc(Nc2cc(C(C)C)ccn2)cc(C2CCCN(C(=O)c3ccccc3)C2)n1` (racemic), for which the IC50 in test [1] was 1300 nM. The compound further gave a Ki in test [2] of 4 nM.

With `FC(F)(F)c1ccnc(Nc2cc(C3CCCNC3)nc(N3CCCC3)n2)c1` (stereo not drawn), in test [1], the IC50 was determined as 109 nM. This compound also registered a Ki in test [2] of 7 nM.

With `CC(C)(C#N)c1cc(Nc2cc(C#N)ccn2)nc(N2CCC(F)(F)C2)c1`, the IC50 in test [1] was 193 nM. Also, the affinity in test [2] corresponds to a Ki of 14 nM.

Consider `N#Cc1ccnc(Nc2cc(C3CCN(C4COC4)CC3)cc(OC3CCC3)n2)c1`, for which the IC50 in test [1] amounted to 64 nM; in test [3], 46 nM. Also, the Ki in test [2] stood at 0.2 nM.

As to `COc1ccnc(Nc2cc(C3CCCN(C(=O)c4ccccc4)C3)nc(C)n2)c1` (racemic), the IC50 in test [1] was 1000 nM. Moreover, the Ki in test [2] amounted to 57 nM.

In test [2], `Cc1nc(Nc2cc(C(F)(F)F)ccn2)cc(C2CCCNC2)n1` (racemic) displayed a Ki of 725 nM.

As for `CCc1cc(C2CCN(C3COC3)CC2)cc(Nc2cc(C#N)ccn2)n1`, the figures for the IC50 in test [1] and in test [3] were 213 nM and 916 nM, respectively.

For the compound `CC(=O)N1CCC(c2cc(Nc3cc(C(F)(F)F)ccn3)nc(N3CCC(F)(F)C3)n2)CC1`, the IC50 in test [1] was 300 nM. The Ki in test [2] was determined as 33 nM.

As for `Cc1nc(Nc2ncc(C)s2)cc(C2CCCN(C(=O)c3ccccc3)C2)n1` (racemic), in test [1], the IC50 is 641 nM. In addition, the affinity in test [2], expressed as Ki, was 35 nM.

As for `Cc1nc(Nc2cc(C3CC3)ccn2)cc(C2CCCN(C(=O)c3ccccc3)C2)n1` (racemic), in test [1], the half-inhibitory concentration (IC50) turned out to be 486 nM. In test [2], this compound gave a Ki of 18 nM.

In test [2], `CC(=O)N1CCC(c2cc(Nc3cc(C(F)(F)F)ccn3)nc(N3CC(F)(F)C3)n2)CC1` displayed a Ki of 166 nM.

For the compound `FC1(F)CCN(c2nc(Nc3cc(C(F)(F)F)ccn3)cc(C3CCOCC3)n2)C1`, the IC50 in test [1] was 440 nM. Further, the Ki in test [2] came out at 41 nM.

As to `CC(=O)N1CCC(c2cc(Nc3cc(C#N)ccn3)nc(N3CCC(F)(F)C3)c2)CC1`, the IC50 in test [3] turned out to be 180 nM. In test [2], the affinity, expressed as Ki, was 25 nM.

As to `Cc1nc(Nc2cc(C#N)ccn2)cc(C2CCCN(C(=O)c3ccccc3)C2)n1` (racemic), the IC50 in test [1] amounted to 1000 nM. Besides, the affinity in test [2] corresponds to a Ki of 90 nM.

Broadly, the IC50 is the concentration needed to halve the response being measured. As a reminder, the Ki is a measure of affinity in units of concentration, obtained from inhibition or displacement. Lower therefore signals a stronger hold on the target.
